Shown are actives, neighbours in structure and some others; about 3% of the full set was active somewhere.
SENP8 block-1: SENP8 protease inhibitors, primary screen, biochemical, luminescence; Sentrin-specific protease 8 (Homo sapiens), Q96LD8; purified SENP8, Z-RLRGG-aminoluciferin cleavage; inhibition, % at 10 µM; actives 1.2% (n = 330,000); in the data active = inhibition above about 50%
SENP8 block-2: human SENP8 protease inhibitors, primary screen, biochemical, fluorescence, Nedd8 protein substrate, uHTS. Sentrin-specific protease 8 (Homo sapiens), Q96LD8. recombinant SENP8. inhibition, % at 20 µM. actives 0.64% (n = 360,000). AID 602440, 2012; in the data active = inhibition mostly above about 40%, no sharp cut-off; inactive = mostly below about 27%
SENP6 inh: SENP6 protease inhibitors, primary screen, biochemical, luminescence, uHTS | inhibition, % at 10 µM | actives 1.8% (n = 330,000) | Recombinant SENP6 catalytic domain, aminoluciferin luminescence;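 active = inhibition above about 50% at the single tested dose, limit read from the data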
SENP7 inh: SENP7 protease inhibitors, primary screen, biochemical, luminescence, uHTS; Sentrin-specific protease 7 (Homo sapiens), Q9BQF6; recombinant SENP7, Z-RLRGG-aminoluciferin luminescence, 40 min; inhibition, % at 5 µM; actives 1.5% (n = 330,000);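 active = inhibition above about 50% at the single test dose, limit read from the data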
UBC13 polyUb: UBC13 polyubiquitin chain formation inhibitors, primary screen, biochemical, TR-FRET, uHTS; Ubiquitin-conjugating enzyme E2 N (Homo sapiens), P61088; AID 485273, 2010; actives 0.47% (n = 330,000); inhibition, % at 20 µM; in the data active = inhibition above about 45%, passing the limit was not always enough
Apaf-1 inh: inhibitors of human Apaf-1 apoptosome, primary screen, biochemical, DEVD-Rh110 fluorescence, uHTS; Apoptotic protease-activating factor 1 (Homo sapiens), O14727; reconstituted apoptosome caspase-3 activity; inhibition, % at 20 µM; actives 0.71% (n = 330,000); active = inhibition of at least 40% at 20 µM
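System – cell-free apoptosome with Apaf-1, procaspase-3 and caspase-9 · Buffer or medium – pH 7.5 Hepes buffer with CHAPS, BSA, DTT · Also added – cytochrome c with DEVD-Rh110 · Times – 30 min compound preincubation, 50 min activation, room temperature · Technique – Rh110 fluorescence intensity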
Apaf-1 inh conf2: Apaf-1 inhibitors, single-dose retest, confirmation, biochemical, fluorescence, DEVD-Rh110, 20 µM; shares compounds with Apaf-1 inh; reconstituted apoptosome, caspase-3 DEVD-Rh110 fluorescence; inhibition, % at 20 µM; actives 25% (n = 1,800);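 active = mean inhibition of at least 40% at 20 µM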
Rh110 quench: Rh110 fluorescence interference by putative Apaf-1 inhibitors, confirmation, artefact control for Apaf-1 inhibitor project, biochemical, 20 µM; shares compounds with Apaf-1 inh; quenched caspase reaction; activation (fluorescence interference), % at 20 µM; 1,800 tested, under 10 active; AID 504615, 2011;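 active = signal rise of 40% or more at 20 µM, treated as a fluorescence artifact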
Apaf1 inh interf: fluorescence interference of Apaf-1 inhibitor hits, dose response, artefact control for Apaf-1 inhibitor project. shares compounds with Apaf-1 inh. fluorescence interference counterscreen, Apaf-1 assay format. IC50, µM. 460 tested, under 10 active; call rule not given here
Large screens that a line does not name were inactive (follow-up assays come after a bar, where shown).

Nc1nc(CSc2n[nH]c(-c3ccccc3)n2)nc(Nc2ccccc2)n1	none
CCn1c2ccccc2c2c3ncc4cccn4c3ccc21	Apaf-1 inh 61.7 | Apaf-1 inh conf2 inactive | Rh110 quench inactive
COc1ccc(-c2nc(-c3ccccc3)nc(N3CCN(C)CC3)c2C#N)cc1	Apaf-1 inh 41 | Apaf-1 inh conf2 inactive | Rh110 quench inactive
Oc1cccc(NC(=S)Nc2ccc(SC(F)F)cc2)c1	none
CCOC(=O)Cn1c(COc2ccccc2OC)[n+](C)c2ccccc21	none
CC1CN(C(=O)c2cccc(S(=O)(=O)NCc3ccccc3)c2)CC(C)O1 (centres undefined)	Apaf-1 inh 54 | Apaf-1 inh conf2 inactive | Rh110 quench inactive
COc1ccc(-c2oc3ncnc(NCCN4CCOCC4)c3c2-c2ccc(OC)cc2)cc1	Apaf-1 inh 42 | Apaf-1 inh conf2 inactive | Rh110 quench inactive
COC1=C(Nc2ccccc2OC)C(=O)c2ccccc2C1=O	Apaf-1 inh 54.5 | Apaf-1 inh conf2 inactive | Rh110 quench inactive
CC[C@@]12C(=O)N(c3cccc(F)c3)C(=O)N1[C@H](c1ccc(Cl)cc1)[C@@H]1C(=O)N(C3CCCCC3)C(=O)[C@@H]12	none
CCCC(C(=O)NC1CCCC1)N(C(=O)c1snc(C(N)=O)c1N)c1ccc(OCC)cc1 (centres undefined)	none
CCOC(=O)c1nn(-c2ccccc2)c(=O)c2c(N)scc12	SENP8 block-2 54.6, Apaf-1 inh 55.5 | Apaf-1 inh conf2 inactive | Rh110 quench inactive
O=c1[nH]c(CN2CCc3ccccc3C2)nc2ccccc12	Apaf-1 inh 64.7 | Apaf-1 inh conf2 inactive | Rh110 quench inactive
CC1CN(S(=O)(=O)c2cccc(C(=O)N(CCc3ccccc3)Cc3ccccc3)c2)CC(C)O1 (centres undefined)	Apaf-1 inh 45 | Apaf-1 inh conf2 inactive | Rh110 quench inactive
Cc1ccc(S(=O)(=O)/N=C2\C(=O)c3ccccc3C([O-])=C2n2cc[n+](CCC(C)C)c2)cc1	SENP8 block-2 84, Apaf-1 inh 57 | Apaf-1 inh conf2 68 | Rh110 quench inactive | Apaf1 inh interf inactive
CC(=O)N(C1=C(N)C(=O)c2ccccc2C1=O)c1ccccc1	SENP8 block-2 62, Apaf-1 inh 67 | Apaf-1 inh conf2 81 | Rh110 quench inactive | Apaf1 inh interf inactive
Cn1nc(-c2ccccn2)nc2c(=O)n(C)c(=O)nc1-2	SENP8 block-1 96.8, SENP8 block-2 93.4, SENP7 inh 95.6, Apaf-1 inh 98.1 | Apaf-1 inh conf2 100.3 | Rh110 quench inactive | Apaf1 inh interf inactive
COc1ccccc1C(=O)NC(CCSC)C(=O)NCCCn1nc(C)cc1C (centres undefined)	none
CCOc1cc(N2CCOCC2)c(OCC)cc1NC(=O)C1=COCCO1	none
CN(C)C(=O)CCc1ccc2c3c([nH]c2c1)[C@]1(CCC2CCCC2)[C@@H](C(=O)N2CCOCC2)C[C@H](CC(=O)NCCC2=CCCCC2)C(=O)N1CC3	none (no result: SENP8 block-1, SENP6 inh, UBC13 polyUb)
N/C(=N\OC(=O)c1cc(Br)ccc1Cl)c1ccccn1	none
COc1ccc(S(=O)(=O)CC2(O)CCN(C(=O)C(C)(C)C)CC2)cc1	none
COC(=O)CCC(=O)OC1(C)C(=O)C2=CN(C3CC3)C(c3ccc(OC)cc3)=CC2=C(Br)C1=O (centres undefined)	Apaf-1 inh 61 | Apaf-1 inh conf2 56 | Rh110 quench inactive | Apaf1 inh interf inactive
CN(C)c1ccc(C(C(=O)NCC2CCCO2)N(C(=O)c2snc(C(N)=O)c2N)c2ccccc2)cc1 (centres undefined)	none

Bioassay records deposited in PubChem BioAssay by Sanford-Burnham Center for Chemical Genomics.
